Calls of active or inactive are those of the source. No cut-off for these calls is given here.
Key:
[1] = molecular target: T1, N-acylethanolamine-hydrolyzing acid amidase (Homo sapiens, UniProt Q02083); assay: Inhibition of recombinant human spleen NAAA expressed in HEK293 cells using PAMCA as substrate preincubated for 10 mins followed by substrate addition measured after 50 mins by fluorescence assay
T1 sequence (Q02083 whole entry): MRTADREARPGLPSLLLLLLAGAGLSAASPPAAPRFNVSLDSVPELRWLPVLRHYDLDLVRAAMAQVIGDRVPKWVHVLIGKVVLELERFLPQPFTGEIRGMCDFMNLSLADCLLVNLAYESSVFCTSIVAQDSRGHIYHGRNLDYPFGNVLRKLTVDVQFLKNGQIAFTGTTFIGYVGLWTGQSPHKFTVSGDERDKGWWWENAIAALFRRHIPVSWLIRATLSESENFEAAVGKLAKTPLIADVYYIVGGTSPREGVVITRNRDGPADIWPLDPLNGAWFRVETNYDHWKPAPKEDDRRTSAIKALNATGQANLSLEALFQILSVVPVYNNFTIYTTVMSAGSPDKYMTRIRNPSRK

[2] = species on record: Homo sapiens; assay: Selectivity ratio of IC50 for human acid ceramidase to IC50 for recombinant human spleen NAAA
In short: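 Ratio of h-AC IC50 to h-NAAA IC50, each the mean of three determinations in fluorogenic assays. The NAAA was recombinant human enzyme overexpressed in HEK293 cells, purified, then activated for 3 h at 37 °C at pH 4.5 (phosphate/citrate, 3 mM DTT, 0.1% Triton X-100). The NAAA substrate was PAMCA (hexadecanamide of 7-amino-4-methylcoumarin).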

[3] = Apparent half life in PBS at pH 7.4 at 1 uM at 37 degC after 24 hrs in presence of 10% MeCN by UPLC-MS method; assay type: physicochemical; conditions: read-out: t1/2(app)
In short: (§1)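 Compound incubated 24 h at 37 °C in 0.01 M PBS, pH 7.4, containing 10% MeCN.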

[4] = Half life in mouse plasma at 2 uM after 2 hrs by LC/MS-MS method; assay type: ADME, cell-free
[5] = Half life in rat plasma at 2 uM after 2 hrs by LC/MS-MS method; assay type: ADME, cell-free
[6] = molecular target: T2, Fatty-acid amide hydrolase 1 (Homo sapiens) (UniProt O00519); assay: Inhibition of human FAAH1 expressed in HEK293 cells at 10 uM using [3H]anandamide as substrate preincubated for 10 mins followed by substrate addition measured after 30 mins by liquid scintillation counting method relative to control
T2 sequence (whole entry): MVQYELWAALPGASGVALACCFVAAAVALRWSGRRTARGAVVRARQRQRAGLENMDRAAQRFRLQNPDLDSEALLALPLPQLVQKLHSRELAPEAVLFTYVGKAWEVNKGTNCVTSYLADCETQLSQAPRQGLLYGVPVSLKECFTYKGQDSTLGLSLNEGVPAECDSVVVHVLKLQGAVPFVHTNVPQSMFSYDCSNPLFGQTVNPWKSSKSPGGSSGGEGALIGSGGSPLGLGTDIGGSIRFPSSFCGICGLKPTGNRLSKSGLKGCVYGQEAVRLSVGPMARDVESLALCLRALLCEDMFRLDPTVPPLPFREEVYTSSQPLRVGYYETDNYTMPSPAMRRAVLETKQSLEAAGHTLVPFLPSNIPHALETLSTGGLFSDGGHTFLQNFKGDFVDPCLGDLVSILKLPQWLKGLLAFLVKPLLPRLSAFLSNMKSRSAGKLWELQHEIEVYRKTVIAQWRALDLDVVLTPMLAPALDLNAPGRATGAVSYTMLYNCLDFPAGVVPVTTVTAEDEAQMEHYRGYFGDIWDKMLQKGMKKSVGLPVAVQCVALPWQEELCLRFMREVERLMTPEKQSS

[7] = Chemical stability in PBS at pH 7.4 assessed as parent compound remaining at 1 uM at 37 degC after 24 hrs in presence of 10% MeCN by UPLC-MS method; assay type: physicochemical; conditions: read-out: Stability; in short: as §1
[8] = molecular target: T3, Acid ceramidase (Homo sapiens, UniProt Q13510); assay: Inhibition of human acid ceramidase expressed in HEK293 cells using N-[(1S,2R)-2-hydroxy-1-(hydroxymethyl)-4-(2-oxochromen-7-yl)-oxybutyl]dodecanamide as substrate preincubated for 10 mins followed by substrate addition measured after 3 hrs by fluorescence assay; assay type: cell-based
T3 sequence (Q13510 whole entry): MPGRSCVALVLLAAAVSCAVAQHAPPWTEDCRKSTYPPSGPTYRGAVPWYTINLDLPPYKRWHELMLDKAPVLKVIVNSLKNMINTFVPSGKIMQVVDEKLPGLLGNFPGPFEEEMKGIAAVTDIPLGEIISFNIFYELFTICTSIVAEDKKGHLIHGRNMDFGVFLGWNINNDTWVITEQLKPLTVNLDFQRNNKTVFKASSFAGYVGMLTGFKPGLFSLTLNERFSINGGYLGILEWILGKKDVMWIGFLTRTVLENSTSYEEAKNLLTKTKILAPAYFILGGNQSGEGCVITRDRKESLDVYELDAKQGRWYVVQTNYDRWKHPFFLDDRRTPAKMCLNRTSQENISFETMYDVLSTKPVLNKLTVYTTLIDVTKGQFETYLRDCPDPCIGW
In short: (§2)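 Human acid ceramidase fluorogenic assay. IC50 taken as the mean of three determinations.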

[9] = molecular target: T4, Acid ceramidase (Homo sapiens) (UniProt Q13510); assay: Inhibition of human acid ceramidase expressed in HEK293 cells at 50 uM using N-[(1S,2R)-2-hydroxy-1-(hydroxymethyl)-4-(2-oxochromen-7-yl)-oxybutyl]dodecanamide as substrate preincubated for 10 mins followed by substrate addition measured after 3 hrs by fluorescence assay relative to control; assay type: cell-based; in short: as §2
T4 sequence (whole entry): T3 sequence (Q13510 whole entry)

[10] = test system: Mus musculus; assay: Antiinflammatory activity in CD1 mouse assessed as inhibition of carrageenan-induced paw edema at 0.5 to 50 ug/paw administered intraplantarly post carrageenan challenge measured over 2 to 48 hrs by plethysmometer; assay type: functional
In short: (§3)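 Male CD1 mice (25-30 g). Paw edema induced by λ-carrageenan (1% w/v in sterile water, 50 µl) injected into the left hind paw. A fresh suspension in 80% sterile saline/10% PEG-400/10% Tween 80 (10 µl per animal) was given by intraplantar injection just after carrageenan, as a single dose of 0.5–50 µg/paw. Edema was read by plethysmometer and heat hyperalgesia by behavioural test, both blind.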

[11] = test system: Mus musculus; assay: Analgesic activity in CD1 mouse assessed as inhibition of carrageenan-induced heat hyperalgesia at 0.5 to 50 ug/paw administered intraplantarly post carrageenan challenge measured over 2 to 48 hrs; assay type: functional; in short: as §3
[12] = test system: Rattus norvegicus; assay: Oral bioavailability in Sprague-Dawley rat at 10 mg/kg after 15 to 1440 mins by UPLC/MS analysis; assay type: ADME, organism-based; conditions: in vivo

SMILES	IC50 [1]	half-life at 1 µM [3]	half-life at 2 µM [4]	half-life at 2 µM [5]	inhibition [6]	further results
C[C@H]1[C@H](NC(=O)OCCCCC2CCCCC2)C(=O)N1Oc1ccccc1		> 1440 min	< 5 min	< 5 min	> 50%	Ratio IC50 [2]: 13; remaining at 24 h, 1 µM [7]: 63%; IC50 [8]: 0.3 µM
C[C@H]1[C@H](NC(=O)OCCCCC2CCCCC2)C(=O)N1OC(C)(C)C	> 50 µM					
C[C@H]1[C@H](NC(=O)OCCCCC2CCCCC2)C(=O)N1OCCCS(C)(=O)=O		> 1440 min	< 5 min	< 5 min	> 50%	Ratio IC50 [2]: > 1000; inhibition [9]: > 50%; remaining at 24 h, 1 µM [7]: 67%
C[C@H]1[C@H](NC(=O)OCCCCC2CCCCC2)C(=O)N1Oc1ccc(S(C)(=O)=O)cc1		727 min	< 5 min	< 5 min	> 50%	inhibition [10]: Active; inhibition [11]: Active; IC50 [8]: 2.02 µM
CCCCCCCCC(=O)N[C@H]1CNC1=O			130 min			F [12]: 67%

Further lines, with some results ahead:

IC50 [1]	half-life at 1 µM [3]	half-life at 2 µM [4]	half-life at 2 µM [5]	inhibition [6]	SMILES	further results
1.98 µM					CN1C[C@H](NC(=O)OCCCCC2CCCCC2)C1=O	
0.016 µM					CON1C[C@H](NC(=O)OCCCCC2CCCCC2)C1=O	
0.056 µM					CON1C[C@@H](NC(=O)OCCCCC2CCCCC2)C1=O	
7.18 µM					COC(=O)N1C[C@H](NC(=O)OCCCCC2CCCCC2)C1=O	
	> 1440 min	< 5 min	< 5 min	> 50%	CON1C(=O)[C@@H](NC(=O)OCCCCC2CCCCC2)[C@@H]1C	inhibition [9]: > 50%; remaining at 24 h, 1 µM [7]: 97%
> 50 µM					CC(=O)N1C[C@H](NC(=O)OCCCCC2CCCCC2)C1=O	
